# Reference: ChEMBL document CHEMBL4004817, “Constituents of the Rhizomes of Boesenbergia pandurata and Their Antiausterity Activities against the PANC-1 Human Pancreatic Cancer Line” (J Nat Prod, 2017)
# The source made the active and inactive calls. The rule behind the calls is not given here.
# Key:
# [1] = system: PANC-1; assay: Antiausteritic activity against human PANC1 cells in nutrient-deprived medium measured after 24 hrs by WST8 assay; assay type: functional
# Summary of the method: (§1)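 Human pancreatic cancer cells were seeded at 1.5 × 10^4/well in DMEM for 24 h at 37 °C under 5% CO2. After two PBS washes, cells received serially diluted samples in DMEM (nutrient-rich) or NDM (pH 7.4), with a control and blank on each plate. After 24 h, cells were washed and given DMEM with 10% WST-8 for 3 h, then A450 was read. Viability (mean of three wells) = (sample − blank)/(control − blank) × 100. For NDM, PC50 is the concentration killing 50% of cells preferentially. Arctigenin was the positive control.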
# [2] = system: PANC-1; assay: Cytotoxicity against human PANC1 cells in DMEM measured after 24 hrs by WST8 assay; assay type: cell-based; conditions: panc-1, 24 h; summary of the method: as §1
# [3] = system: PANC-1; assay: Antiausteritic activity against human PANC1 cells in nutrient-deprived medium assessed as changes in cell morphology by measuring increase in round appearance at 1.5 uM after 24 hrs by ethidium bromide/acridine orange staining based fluorescence imaging method; assay type: functional
# Summary of the method: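 PANC-1 cells were seeded at 6 × 10^4/well in DMEM and held 24 h at 37 °C under 5% CO2. They were washed twice with PBS, then switched to NDM alone (control) or with compound at 1.5 μM for 24 h. EB/AO reagent was added for 5 min, and cells were imaged under fluorescence and phase contrast (20×). Green AO marks live cells; red EB marks dead cells.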
smiles,measurement,setting,value
COc1cc(C[C@H]2C(=O)OC[C@@H]2Cc2ccc(OC)c(OC)c2)ccc1O [ARCTIGENIN],PC50,[1],0.83 µM
COc1cc(O)c(C(=O)[C@@H]2[C@H](C/C=C(\C)CO)C(C)=CC[C@H]2c2ccccc2)c(O)c1,PC50,[1],6.3 µM
same,Activity,[2],Non-Toxic
COc1cc(O)cc(O)c1C(=O)[C@@H]1CC=C(C)[C@H](CC=C(C)C)[C@H]1c1ccccc1,PC50,[1],7.4 µM
same,Activity,[2],Non-Toxic
C=C(C)C(O)C[C@@H]1C(C)=CC[C@@H](c2ccccc2)[C@@H]1C(=O)c1c(O)cc(OC)cc1O (some centres not stated),PC50,[1],18.1 µM
same,Activity,[2],Non-Toxic
COc1cc(O)c(C(=O)[C@@H]2[C@H](CC=C(C)C)C(C)=CC[C@H]2c2ccccc2)c(O)c1 [PANDURATIN A],PC50,[1],7.8 µM
same,Activity,[2],Non-Toxic
CC(C)=CC[C@H]1C(C)=CC[C@@H](c2ccccc2)[C@@H]1C(=O)c1c(O)cc(O)cc1O,PC50,[1],5.8 µM
same,Activity,[2],Non-Toxic
CC(C)=CC[C@@H]1C(C)=CC[C@@H](c2ccccc2)[C@@H]1C(=O)c1c(O)cc(O)cc1O [4-HYDROXYPANDURATIN A],PC50,[1],3.1 µM
same,Activity,[2],Non-Toxic
COc1cc(O)c(C(=O)[C@@H]2CC=C(C)[C@H](CC=C(C)C)[C@H]2c2ccccc2)c(O)c1,PC50,[1],7.8 µM
same,Activity,[2],Non-Toxic
COc1cc(O)c(C(=O)[C@@H]2CC=C(CCC=C(C)C)C[C@H]2c2ccccc2)c(O)c1,PC50,[1],0.84 µM
same,Activity,[3],Active
same,Activity,[2],Non-Toxic
COc1cc(O)cc(O)c1C(=O)[C@@H]1[C@H](CC=C(C)C)C(C)=CC[C@H]1c1ccccc1,PC50,[1],2.8 µM
same,Activity,[2],Non-Toxic
COc1cc(O)c(C(=O)[C@@H]2[C@H](/C=C/C(C)(C)O)C(C)=CC[C@H]2c2ccccc2)c(O)c1,PC50,[1],6.6 µM
same,Activity,[2],Non-Toxic
COc1cc(O)c(C(=O)[C@@H]2[C@@H](CC=C(C)C)C(C)=CC[C@H]2c2ccccc2)c(O)c1,PC50,[1],7.2 µM
same,Activity,[2],Non-Toxic
COc1cc(O)c(C(=O)[C@@H]2CC=C(C)[C@@H](CC=C(C)C)[C@H]2c2ccccc2)c(O)c1 [(-)-NICOLAIOIDESIN B],PC50,[1],2.1 µM
same,Activity,[2],Non-Toxic
COc1cc(O)cc(O)c1C(=O)[C@@H]1[C@H](/C=C/C(C)(C)OC)C(C)=CC[C@H]1c1ccccc1,PC50,[1],10.5 µM
same,Activity,[2],Non-Toxic
COc1cc(O)c(C(=O)[C@@H]2CC=C(C)[C@@H](/C=C/C(C)(C)O)[C@H]2c2ccccc2)c(O)c1,PC50,[1],3.3 µM
same,Activity,[2],Non-Toxic
COc1cc(O)cc(O)c1C(=O)[C@@H]1CC=C(C)[C@@H](CC=C(C)C)[C@H]1c1ccccc1,PC50,[1],1 µM
same,Activity,[2],Non-Toxic
